This is a sample that favours compounds with a hit; in the whole collection about 1.6% have one here.
proKLK7 act: proKLK7 (human) activation, primary screen; purified proKLK7, EDANS-DABCYL substrate fluorescence; 100% is mature enzyme control, 0% vehicle; activation, % at 7 µM; actives 0.9% (n = 370,000); AID 652039;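 active = activation above the mean of all tested compounds plus 3 SD, computed per campaign excluding outliers beyond control limits, cut at about 13% in these data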
Target sequence (P49862 whole entry, looked up): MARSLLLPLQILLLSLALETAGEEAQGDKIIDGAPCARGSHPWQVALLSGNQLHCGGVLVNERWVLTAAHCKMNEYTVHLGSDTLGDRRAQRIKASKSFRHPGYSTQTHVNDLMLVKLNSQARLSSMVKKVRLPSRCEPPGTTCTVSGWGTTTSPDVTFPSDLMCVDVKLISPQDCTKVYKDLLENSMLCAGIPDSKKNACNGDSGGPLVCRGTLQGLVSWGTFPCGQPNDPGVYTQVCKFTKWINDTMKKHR
proCasp7 act: counter-screen for procaspase-3 activators: activators of human procaspase-7. P55210. recombinant procaspase-7, Ac-DEVD-pNA absorbance 405 nm; D23A/D198A/D206A triple mutant, cannot self-cleave; scale: DMSO 0, 5 µM enzyme 100. AID 463210. activation, % at 8.5 µM. actives 0.093% (n = 330,000);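 active = percent activation above the screen-wide mean plus 3 SD, cut at about 25% in these data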
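System: Procaspase-7 triple mutant (PC-7 D3A); measure: % activation from two-timepoint absorbance difference, scaled to controls; times: 1 h compound preincubation, 2 h substrate cleavage, 25 °C; also added: Ac-DEVD-pNA substrate, 400 µM as added; measured by: Epi-absorbance of released pNA at 405 nm, two timepoints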
proCasp3 act: procaspase-3 (human) activation. P42574. recombinant procaspase-3 D3A, Ac-DEVD-pNA absorbance 405 nm. activation, % at 8.5 µM. actives 0.11% (n = 330,000). AID 463141;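 active = activation above the mean of all tested compounds plus 3 SD, cut at about 21% in these data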
Target sequence (P42574 whole entry D9A/D28A/D175A): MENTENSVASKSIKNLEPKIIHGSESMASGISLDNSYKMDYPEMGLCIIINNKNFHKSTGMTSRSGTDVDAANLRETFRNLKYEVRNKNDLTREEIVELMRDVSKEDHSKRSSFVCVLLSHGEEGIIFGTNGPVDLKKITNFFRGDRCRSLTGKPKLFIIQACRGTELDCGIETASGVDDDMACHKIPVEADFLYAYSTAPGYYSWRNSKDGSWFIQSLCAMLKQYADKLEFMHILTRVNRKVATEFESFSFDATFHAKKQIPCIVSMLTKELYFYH
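Compound: 8.5 µM single point, 0.8% DMSO / Material: Autoprocessing-dead procaspase-3 D3A mutant enzyme / Timing: 1 h preincubation plus 2 h reaction at 25 °C / Medium: Zinc-free HEPES/NaCl buffer with 0.01% Triton X-100 at pH 7.4 / Technique: 405 nm absorbance of p-nitroaniline, reads at 0 and 120 min / Repeats: one well per compound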
Neddyl block: cullin neddylation inhibition; P61081+Q13564; TR-FRET cullin neddylation, biochemical; calls only at 25 µM; actives 0.58% (n = 360,000); AID 651699; in the data active = inhibition above about 36%
proKLK7 act conf: proKLK7 activation, confirmation; purified proKLK7, EDANS-DABCYL substrate fluorescence; scaled: vehicle 0, mature enzyme 100; activation, % at 7 µM; shares compounds with proKLK7 act; actives 68% (n = 3,200); AID 686949;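 active = activation, as change over the incubation, above the mean of all tested compounds plus 3 SD, cut at about 13% in these data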
EDANS-DABCYL int: fluorescence interference counter-screen for KLK7 activators; AID 686952; shares compounds with proKLK7 act; activation, % at 7 µM; actives 80% (n = 3,200); EDANS-DABCYL substrate fluorescence interference, no enzyme, 4 h; solvent 0%, active enzyme control 100%;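 active = activation above the all-compound mean plus 3 SD, ignoring values outside control-based bounds, cut at about 4.8% in these data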;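 also: value is the 4 h activation minus the activation read at time zero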
K7 EDANS ctr: EDANS fluorescence interference in dose response, no enzyme; shares compounds with proKLK7 act; EDANS-DABCYL peptide fluorescence interference; EC50, µM; actives 20% (n = 250);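 active = compounds that raise the fluorescence signal in this interference counterscreen, with EC50 at or below 10 µM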;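 also: intact quenched peptide substrate alone read at 355 nm excitation and 520 nm emission; signal is fluorescence gain from T0 to T4 after four hours at room temperature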
Numbers stand for hits; - = inactive; . = not tested or not shown; ! = not confirmed by another sample.

SMILES	proKLK7 act	proCasp7 act	proCasp3 act	Neddyl block	proKLK7 act conf	EDANS-DABCYL int	others
CCc1ccc(-c2cc(C(=O)O)c3ccccc3n2)s1	66.0	.	.	.	60.4	60.0
CCCn1nc(C(=O)OCC(=O)Nc2ccc(C)cc2)c2ccccc2c1=O	-	-	-	-	.	.
COC(=O)c1ccc2nc(-c3cccc(Br)c3)c(Cc3ccccc3OC)n2c1	-	.	.	-	.	.
O=C(COC(=O)c1ccccc1NCCO)NCC1CCCCC1	21	-	-	.	-	5.2
CNc1ccc2ncc(-c3ccccc3C(C)=O)n2n1	-	.	.	-	.	.
CCOC(=O)[C@H](CCc1ccccc1)N[C@@H](C)C(=O)N1Cc2cc(OC)c(OC)cc2C[C@H]1C(=O)O	-	.	.	.	.	.
O=C(NCCO)c1cccc(-c2cnc3cccnn23)c1	53.5	.	.	.	37.7	37.1
CN1C(=O)C2C(c3ccc(N(C)C)cc3)=NN(Cc3ccccc3)C2C1=O (stereo not given)	23.6	-	-	-	23.9	31.5
CCCNC(=S)Nc1ccc2nc(-c3ccccn3)c(-c3ccccn3)nc2c1	16	-	-	.	44	54
Nc1nccnc1C(=O)OCC(=O)Nc1ccc2[nH]c(=O)[nH]c2c1	27	-	-	-	53	48
COc1ccc2oc(=N)c(-c3nnc4n3CCCCC4)cc2c1	-	-	-	.	.	.
COc1ccc(C(C(=O)N(C)C2CCCC2)N(Cc2ccc(F)cc2)C(=O)c2cc(C)[nH]n2)cc1OC (stereo not given)	-	.	.	.	.	.
Nc1nc2ncccn2c1-c1ccc(C(F)(F)F)cc1	26	.	.	.	60	63
COC(=O)c1ccc(OCC(O)CN2CCc3cc(OC)c(OC)cc3C2c2ccccc2)cc1 (stereo not given)	67	-	-	-	-	-
COc1ccc(-c2cc(=O)c3ccc(O)cc3o2)cc1	-	.	.	.	.	.
N=C1/C(=C\c2coc3ccccc3c2=O)C(=O)N=C2SC(c3ccncc3)=NN12	42.9	-	-	-	46.9	38.5	K7 EDANS ctr=-
COc1ccc(O[C@@H]2O[C@H](COC(C)=O)[C@@H](OC(C)=O)[C@H](OC(C)=O)[C@H]2NC(C)=O)cc1	-	-	-	-	.	.
O=C(Nc1ccc(Br)cc1)OC1CC2CC1[C@H]1CCCCN1C2 (stereo not given in full)	-	.	.	.	.	.
CCN1CCN(Cc2c(O)ccc3c2O/C(=C\c2ccccc2)C3=O)CC1	41.5	-	-	-	25.1	39.3
COc1ccccc1N=c1oc2cc(O)ccc2cc1C(=O)NCC1CCCO1 (stereo not given)	74	-	-	.	21	22
CN[C@H]1C[C@H]2c3[nH]c4ccc(-c5cccc(C)c5)cc4c3CCN2C[C@H]1[C@H](C)O	-	.	.	-	.	.
CC(=O)OCCn1c2nc(=O)[nH]c(=O)c-2nc2cc(C)c(C)cc21	31	.	.	-	62	71
CN(C)C(=O)c1cccc(-c2ccc3nncn3c2)c1	-	.	.	-	.	.
Cc1cc(=O)oc2c3c(cc(OCC(=O)N[C@@H](Cc4ccccc4)C(=O)O)c12)OC(C)(C)CC3	32.5	-	-	.	41.3	25.2	K7 EDANS ctr=-
CNc1cnc(-c2cccc(C(=O)N3CCOCC3)c2)cn1	14	.	.	.	15	20
SMILES	proKLK7 act	proCasp7 act	proCasp3 act	Neddyl block	proKLK7 act conf	EDANS-DABCYL int	others
Cc1ccc(N2C(=O)C3C(C(=O)c4ccccc4)=NN(c4ccccc4)C3C2=O)cc1 (stereo not given)	-	-	-	-	.	.
Cc1ccc(COC(=O)c2nn(C)c(=O)c3ccccc23)cc1	-	-	-	-	.	.
Cn1nnnc1SCC(=O)Nc1nn(-c2ccccc2)nc1C(N)=O	-	-	-	.	.	.
O=CNc1cc(-c2cccc(O)c2)cn2c(-c3ccc(F)cc3)cnc12	-	.	.	-	.	.
Cc1ccc(S(=O)(=O)NC(C(=O)Oc2ccc3ccc(=O)oc3c2)c2ccccc2)cc1 (stereo not given)	63	-	-	.	329	377
C=CCNc1nc(NCc2ccccc2)c(C#N)c2c1CN(C)CC2	14	-	-	.	20	15	K7 EDANS ctr=-
Brc1ccc(Nc2nc3ccccc3n3nnnc23)cc1	.	-	-	.	.	.
CCCSC1=C(C#N)C(c2ccc(OC)cc2)C2=C(CC(C)(C)CC2=O)N1 (stereo not given)	16	-	-	-	-	-
CCCN1C2=C(C(=O)CC(C)(C)C2)C(c2ccc(F)cc2)C2=C1c1ccccc1C2=O (stereo not given)	-	-	-	-	.	.
CN(C(=O)COC(=O)c1cccc(Cl)c1)C1CCS(=O)(=O)C1 (stereo not given)	-	-	-	-	.	.
CCC(C)Sc1ccc(-c2nc3ccc(C)cn3c2NCc2ccccc2)cc1OC (stereo not given)	.	-	-	-	.	.
Nc1c(C(=O)NCc2ccco2)c2nc3ccccc3nc2n1CCc1ccc(F)cc1	-	-	-	.	.	.
CC(C)(C)NC(=O)C(c1ccc(C(F)(F)F)cc1)n1c(=O)c(-c2ccccc2)nc2ccccc21 (stereo not given)	-	.	.	-	.	.
CCOC(=O)N1CCN(S(=O)(=O)c2ccc(C(=O)Nc3sc4c(c3C#N)CC(C)(C)NC4(C)C)cc2)CC1	109	-	-	-	53	51
O=C1CCC(C(=O)OCc2cc(=O)oc3ccc4ccccc4c23)=NN1	145	-	-	.	357	371
COCCn1c(N)c(C(=O)NCC2CCCO2)c2nc3ccccc3nc21 (stereo not given)	13	-	-	.	-	-
COc1ccc(CNC(=O)C2CCCN(c3nc4ccccc4o3)C2)cc1 (stereo not given)	-	.	.	.	.	.
COCCCNC(=O)C[C@H]1C[C@H](C(=O)N2CCOCC2)[C@@]2(C)c3[nH]c4cc(-c5ccco5)ccc4c3CCN2C1=O	82.3	-	-	.	95.2	129.9
CCCCn1c(N)c(N(CCOC)C(=O)COC(=O)c2ccccc2NCCO)c(=O)[nH]c1=O	36	.	.	.	19	22
COc1ccc(N2C3=C(C(=O)CC(C)(C)C3)C(c3ccccc3OC)C3=C2CC(C)(C)CC3=O)cc1	22.5	-	-	.	-	-
Cc1cn(C2CC(OC(=O)C(C)C)C(CO)O2)c(=O)[nH]c1=O (stereo not given)	-	-	-	-	.	.
COc1cccc2cc(C(=O)NCC3CCCO3)c(=O)oc12 (stereo not given)	-	-	-	-	.	.
COc1ccc(NC(=O)C(C2CC2)n2c(=O)c(-c3ccccc3)nc3ccccc32)cc1 (stereo not given)	-	.	.	-	.	.
Cc1nc(Cl)c2c(n1)NC1=C(O2)C(=O)CCC1	22	-	-	.	18	22
COc1cc2c(cc1OC)C(c1ccccc1)N(Cc1ccc(S(=O)(=O)NC(=O)c3ccco3)cc1)CC2 (stereo not given)	29	.	.	-	-	7.1
CCN1CCN(Cc2c(O)ccc3c2O/C(=C\c2ccc(C)cc2)C3=O)CC1	44.0	-	-	-	18.2	7.1	K7 EDANS ctr=-
CC1=C[C@]2(C[N+](Cc3ccccc3)=C(N)N2)n2c(=O)n(-c3ccccc3)c(=O)n2C1	-	.	.	.	.	.
